The nature of series [1]: Microsomal stability in human liver microsomes assessed as half life at 0.5 uM preincubated followed by NADPH addition and measured upto 30 mins by LC-MS/MS analysis. In kind it is ADME, Microsome.
The target of series [2] is Voltage-gated inwardly rectifying potassium channel KCNH2 (Homo sapiens, UniProt Q12809). Put plainly: Inhibition of human ERG. The series is classed as toxicity.
The test system of series [3] is Mycobacterium tuberculosis. Put plainly: Antimycobacterial activity against Mycobacterium tuberculosis H37Rv ATCC 25618 assessed as inhibition of microbial growth incubated for 6 days by resazurin based assay. The series is classed as functional. The following applies: H37Rv ATCC 25618, 144 h, time 6 day. An outline of the steps: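 Ten two-fold dilutions made in neat DMSO, tested in Middlebrook 7H9 with the H37Rv inoculum. Controls: isoniazid from 4 μg/ml as positive control; rifampicin 1 μM as no-growth control. Plates sat sealed at 37 °C without shaking for 6 days.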

Series [4] in a line: Stability of compound in CD1 mouse blood assessed as half life at 0.5 uM incubated upto 240 mins by LC-MS/MS analysis. In kind it is ADME, tissue-based. An outline of the steps: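 Fresh CD1 mouse whole blood collected in EDTA tubes and spiked with compound. Three 300 μl aliquots were incubated at 37 °C. Supernatants were analysed by LC-MS/MS; analyte/internal standard ratios were normalised to time zero as % remaining, and half-life was taken from ln plots of % remaining.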

Series [5] in a line: Microsomal stability in mouse liver microsomes assessed as half life at 0.5 uM preincubated followed by NADPH addition and measured upto 30 mins by LC-MS/MS analysis. In kind it is ADME, Microsome.
The nature of series [6]: Chromatographic hydrophobicity index, log D of the compound in phosphate buffer at pH 7.4 by UV-HPLC analysis. The series is classed as physicochemical.
Series [7] in a line: Kinetic aqueous solubility of compound in phosphate buffer at pH 7.4 incubated for 1 hrs by CLND assay. In kind it is physicochemical. The following applies: read-out: Kinetic_solubility.
The nature of series [8]: Artificial membrane permeability of the compound incubated for 3 hrs by HPLC analysis. In kind it is ADME. The following applies: PAMPA, read-out: permeability.
The test system of series [9] is Mycobacterium tuberculosis. Put plainly: Antimycobacterial activity against Mycobacterium tuberculosis H37Rv ATCC 25618 expressing pATB45luc infected in PMA-stimulated human THP-1 cells assessed as inhibition of intracellular bacterial growth incubated for 4 days by BrightGlo luciferase assay. The series is classed as functional, organism-based. The following applies: H37Rv ATCC 25618, THP-1, 96 h; for IC90: time 4 day. An outline of the steps: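 THP-1 cells grown in RPMI-1640 with 10% FBS, 1 mM pyruvate and 2 mM L-glutamine. Cells were PMA-differentiated (40 ng/ml) while infected with single-cell Mtb H37Rv-pATB45luc at MOI 1:1 for 4 h at 37 °C in a roller bottle, then washed four times. About 10000 cells/well were added onto pre-dispensed compound (max DMSO 0.5%) and incubated 4 days at 37 °C. Luciferase luminescence was read; IC50/IC90 came from nonlinear regression of dose-response curves.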

Series [10] in a line: Stability of compound in CD1 mouse blood at 0.5 uM incubated upto 240 mins in presence of NaF pretreatment by LC-MS/MS analysis. The following applies: 4 h. The series is classed as ADME, tissue-based.
Series [11] is described as follows: Cytotoxicity against human HepG2 cells assessed as cell growth inhibition incubated for 48 hrs by CellTiter-Glo reagent based analysis. The series is classed as toxicity. An outline of the steps:
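HepG2 cells kept in Eagle's MEM with 10% heat-inactivated FBS, 1% NEAA and penicillin/streptomycin, seeded at ~3000 cells/well onto pre-dispensed compound. Incubation was 48 h at 37 °C, 5% CO2. Plates were equilibrated to room temperature, CellTiter-Glo was added, and ATP luminescence was read after 10 min as the viability read-out.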

Converted amounts (≈) assume the structure as drawn.

Chain of Voltage-gated inwardly rectifying potassium channel KCNH2 (Q12809 whole entry): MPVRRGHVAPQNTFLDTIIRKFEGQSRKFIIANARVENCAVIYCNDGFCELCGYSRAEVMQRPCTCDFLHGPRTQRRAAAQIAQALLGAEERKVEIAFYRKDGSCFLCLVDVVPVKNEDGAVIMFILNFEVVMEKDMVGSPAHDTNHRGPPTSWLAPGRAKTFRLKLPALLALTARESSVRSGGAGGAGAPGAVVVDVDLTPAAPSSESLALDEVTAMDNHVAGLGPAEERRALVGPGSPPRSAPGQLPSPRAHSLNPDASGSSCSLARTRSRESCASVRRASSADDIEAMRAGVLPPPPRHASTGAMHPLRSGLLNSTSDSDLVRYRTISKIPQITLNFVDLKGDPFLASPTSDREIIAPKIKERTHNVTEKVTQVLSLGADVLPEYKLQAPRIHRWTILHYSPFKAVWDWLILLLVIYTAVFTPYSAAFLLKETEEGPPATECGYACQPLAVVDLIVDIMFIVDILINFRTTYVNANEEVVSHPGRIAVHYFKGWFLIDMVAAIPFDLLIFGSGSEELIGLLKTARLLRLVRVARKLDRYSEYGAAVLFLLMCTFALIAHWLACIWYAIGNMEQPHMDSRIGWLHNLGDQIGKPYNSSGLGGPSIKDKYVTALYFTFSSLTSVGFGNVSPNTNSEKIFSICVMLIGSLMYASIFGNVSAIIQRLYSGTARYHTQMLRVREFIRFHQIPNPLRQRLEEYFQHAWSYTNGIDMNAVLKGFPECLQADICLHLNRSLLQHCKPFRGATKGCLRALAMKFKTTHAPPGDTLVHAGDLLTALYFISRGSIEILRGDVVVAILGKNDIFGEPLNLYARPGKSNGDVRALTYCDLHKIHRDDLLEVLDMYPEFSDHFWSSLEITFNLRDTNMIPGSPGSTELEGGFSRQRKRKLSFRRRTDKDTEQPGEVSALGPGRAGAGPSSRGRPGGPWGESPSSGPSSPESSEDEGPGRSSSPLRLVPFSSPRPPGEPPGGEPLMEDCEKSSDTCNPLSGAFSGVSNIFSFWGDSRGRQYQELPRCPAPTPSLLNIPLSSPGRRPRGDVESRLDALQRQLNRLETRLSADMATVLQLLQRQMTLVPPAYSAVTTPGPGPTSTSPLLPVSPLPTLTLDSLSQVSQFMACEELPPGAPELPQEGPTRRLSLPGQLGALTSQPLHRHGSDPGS

On to `COc1ccc2nc(C)cc(OCC(=O)Nc3cc(C)cc(C)c3)c2c1`, for which the half-life at 0.5 µM in series [1] was more than 30 min; in series [4], less than 5 min; in series [5], less than 5 min. For the same compound, the figures for the IC50 in series [2] and in series [9] were more than 50.1 µM and 0.05 µM, respectively. In series [3], the MIC was 1.9 µM. In addition, in series [6], the chromatographic logD came to 5.64. In addition, the solubility kinetic at 1 h in series [7] came to 26 µM (≈ 9.11 µg/mL). The Papp at 3 h in series [8] came to 18 ×10⁻⁶ cm/s. In addition, the IC90 in series [9] is 0.2 µM.
Turning to `COc1ccc2nc(C)cc(OCCNc3cc(C)cc(C)c3)c2c1`, the half-life at 0.5 µM in series [1] was more than 30 min; in series [4] it was more than 120 min; in [5], less than 5 min. Moreover, the MIC in [3] stood at 32 µM. Moreover, in series [6], the chromatographic logD came to 6.93. In addition, the solubility kinetic at 1 h in [7] is 33 µM (≈ 11.1 µg/mL). Further, the Papp at 3 h in series [8] came to 19 ×10⁻⁶ cm/s. For the same compound, the Stability result in [10] is on record as “Stable”. For the same compound, the IC50 at 48 h in [11] was determined as 31.6 µM.
Take `COc1ccc2nc(C)cc(OCC(=O)Nc3cc(C)c(F)c(C)c3)c2c1`: the half-life at 0.5 µM in series [1] was more than 30 min; in [4], less than 5 min; in series [5], less than 5 min. Besides, the values for the IC50 in series [2] and in series [9] were more than 50.1 µM and 0.08 µM, respectively. Also, the minimum inhibitory concentration (MIC) in [3] stood at 2 µM. In series [6], this compound gave a chromatographic logD of 5.5. The solubility kinetic at 1 h in [7] worked out at 31.5 µM (≈ 11.6 µg/mL). Moreover, the Papp at 3 h in [8] stood at 21 ×10⁻⁶ cm/s. Besides, the IC90 in [9] was determined as 0.25 µM. Besides, the 50% inhibitory concentration (IC50) at 48 h in [11] was more than 100 µM.
With `COc1ccc2nc(C)cc(OCc3nc4cc(C)ccc4o3)c2c1`, the half-life at 0.5 µM is 15.7 min in series [1], more than 240 min in series [4] and less than 5 min in [5]. The half-maximal inhibitory concentration (IC50) in series [2] is more than 50.1 µM. In addition, the minimal inhibitory concentration (MIC) in [3] turned out to be 5.5 µM. In series [6], this compound registered a chromatographic logD of 6.12. Besides, the solubility kinetic at 1 h in series [7] came to 1 µM (≈ 0.334 µg/mL). Further, the Papp at 3 h in [8] was 8.6 ×10⁻⁶ cm/s. Further, the 90% effect concentration (IC90) in [9] is 5 µM. Moreover, the half-inhibitory concentration (IC50) at 48 h in series [11] is more than 100 µM.
For `COc1ccc2nc(C)cc(OC(C)(C)C(=O)Nc3cc(C)cc(C)c3)c2c1`, the half-life at 0.5 µM is 19 min in series [1], 96 min in [4] and less than 5 min in [5]. In addition, the MIC in [3] is more than 250 µM. In [6], this compound had a chromatographic logD of 6.37. Moreover, the solubility kinetic at 1 h in [7] amounted to 20 µM (≈ 7.57 µg/mL). In addition, the Stability entry in series [10] is given as “Stable”. For the same compound, the concentration for half-maximal inhibition (IC50) at 48 h in series [11] is more than 100 µM.
